# Measured values as given in ChEMBL document CHEMBL1275441, “Effect of impaired renal function on the pharmacokinetics of tomopenem (RO4908463/CS-023), a novel carbapenem” (Antimicrob Agents Chemother, 2008).
# Assays:
# Conditions in all cases: in vivo
# [1] = tested on: Homo sapiens; assay: Drug excretion in human with creatinine clearance of => 80 ml/min assessed as RO4957463 level at 1500 mg, iv administered as single dose after 24 hrs; format: ADME, organism-based
# How it was run: (§1)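 After a single 1,500 mg i.v. infusion over 60 min, urine was collected 0–6, 6–12 and 12–24 h post-dose, with volume and pH recorded. Aliquots were mixed 1:1 with 0.5 M MOPS, protected from light and frozen at −70°C. Parent and metabolite were assayed by a validated method. CLR = Ae24/plasma AUC24. n = 8 per group, mean ± SD.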
# [2] = tested on: Homo sapiens; assay: Drug excretion in human with creatinine clearance of 30-49 ml/min assessed as RO4957463 level at 1500 mg, iv administered as single dose after 24 hrs; format: ADME, organism-based; how it was run: as §1
# [3] = tested on: Homo sapiens; assay: Dose normalized excretion in human with creatinine clearance of 30-49 ml/min assessed as RO4957463 level at 1500 mg, iv administered as single dose after 24 hrs; format: ADME, organism-based; how it was run: as §1
# [4] = tested on: Homo sapiens; assay: Drug excretion in human with creatinine clearance of =< 30 ml/min assessed as RO4957463 level at 1500 mg, iv administered as single dose after 24 hrs; format: ADME, organism-based; how it was run: as §1
# [5] = tested on: Homo sapiens; assay: Renal clearance in human with creatinine clearance of 30-49 ml/min assessed as RO4957463 level at 1500 mg, iv administered as single dose after 24 hrs; format: ADME, organism-based, Kidney; how it was run: as §1
# [6] = tested on: Homo sapiens; assay: Dose normalized excretion in human with creatinine clearance of => 80 ml/min assessed as RO4957463 level at 1500 mg, iv administered as single dose after 24 hrs; format: ADME, organism-based; how it was run: as §1
# [7] = tested on: Homo sapiens; assay: Drug excretion in human with creatinine clearance of 50-79 ml/min assessed as RO4957463 level at 1500 mg, iv administered as single dose after 24 hrs; format: ADME, organism-based; how it was run: as §1
# [8] = tested on: Homo sapiens; assay: Renal clearance in human with creatinine clearance of => 80 ml/min assessed as RO4957463 level at 1500 mg, iv administered as single dose after 24 hrs; format: ADME, organism-based, Kidney
# How it was run: (§2)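 Single 1,500 mg i.v. infusion over 60 min, with 8 subjects per renal-function group (CL_CR by Cockcroft-Gault at screening). Urine was collected at 0–6, 6–12 and 12–24 h, volume and pH recorded, and aliquots mixed 1:1 with 0.5 M MOPS. Samples were frozen at −70°C, protected from light, and assayed by a validated method. CL_R = A_e24/AUC₂₄.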
# [9] = tested on: Homo sapiens; assay: Renal clearance in human with creatinine clearance of =< 30 ml/min assessed as RO4957463 level at 1500 mg, iv administered as single dose after 24 hrs; format: ADME, organism-based, Kidney; how it was run: as §2
# [10] = tested on: Homo sapiens; assay: Renal clearance in human with creatinine clearance of 50-79 ml/min assessed as RO4957463 level at 1500 mg, iv administered as single dose after 24 hrs; format: ADME, organism-based, Kidney; how it was run: as §2
# [11] = tested on: Homo sapiens; assay: Dose normalized excretion in human with creatinine clearance of 50-79 ml/min assessed as RO4957463 level at 1500 mg, iv administered as single dose after 24 hrs; format: ADME, organism-based; how it was run: as §1
# [12] = tested on: Homo sapiens; assay: Dose normalized excretion in human with creatinine clearance of =< 30 ml/min assessed as RO4957463 level at 1500 mg, iv administered as single dose after 24 hrs; format: ADME, organism-based; how it was run: as §1
smiles,measurement,setting,value
C[C@@H]1[C@H]([C@H](C(=O)O)[C@@H](C)O)N=C(C(=O)O)[C@H]1S[C@H]1C[C@@H](C(=O)N2CC[C@H](NC(=O)CNC(=N)N)C2)N(C)C1,Activity,[1],240 mg
same,Activity,[2],281 mg
same,Activity,[3],18.7%
same,Activity,[4],194 mg
same,CL_renal,[5],3.91 L/h
same,Activity,[6],16%
same,Activity,[7],279 mg
same,CL_renal,[8],13.2 L/h
same,CL_renal,[9],1.01 L/h
same,CL_renal,[10],8.27 L/h
same,Activity,[11],18.6%
same,Activity,[12],13.1%
